12 molecules from ChEMBL document CHEMBL1142302, “Discovery of subnanomolar arginine-glycine-aspartate-based alphaVbeta3/alphaVbeta5 integrin binders embedding 4-aminoproline residues” (J Med Chem, 2008) can be followed below.

The IC50 is the concentration needed to halve the response being measured. One may read the inhibition as the percentage by which the read-out fell short of the control.

*1 amine or outer side, *2 acyl side, *3 side chain or, on linkers, in order; H or OH if unused. Where a SMILES comes first, the peptide text is derived from it. Bridges are numbered along the chain shown (N, C = ends). [ ]: non-standard residue; d: D form. Pro(trans-4-NH2) = O=C([C@@H]1C[C@@H](N[*:3])CN1[*:1])[*:2]

Experiment [1] concerns the target T1, Integrin alpha-V/beta-3 (Homo sapiens, UniProt P05106+P06756). In words: Displacement of [125I]echistatin from human integrin alpha-V-beta-3 receptor by solid phase assay. The format is protein-complex assay. In a few lines:
(§1)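 Competitive binding to purified human integrin protein (αVβ3 or αVβ5) measured as inhibition of [¹²⁵I]-echistatin specific binding over a range of inhibitor concentrations. Each point is the mean ± SEM of triplicate determinations, and IC50 is read from the inhibition curves.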
(In general: Loss of bound radioactivity is the signal in a displacement assay; it reports binding, not function.)
Target sequence in this assay (P05106 27-788 limits assumed): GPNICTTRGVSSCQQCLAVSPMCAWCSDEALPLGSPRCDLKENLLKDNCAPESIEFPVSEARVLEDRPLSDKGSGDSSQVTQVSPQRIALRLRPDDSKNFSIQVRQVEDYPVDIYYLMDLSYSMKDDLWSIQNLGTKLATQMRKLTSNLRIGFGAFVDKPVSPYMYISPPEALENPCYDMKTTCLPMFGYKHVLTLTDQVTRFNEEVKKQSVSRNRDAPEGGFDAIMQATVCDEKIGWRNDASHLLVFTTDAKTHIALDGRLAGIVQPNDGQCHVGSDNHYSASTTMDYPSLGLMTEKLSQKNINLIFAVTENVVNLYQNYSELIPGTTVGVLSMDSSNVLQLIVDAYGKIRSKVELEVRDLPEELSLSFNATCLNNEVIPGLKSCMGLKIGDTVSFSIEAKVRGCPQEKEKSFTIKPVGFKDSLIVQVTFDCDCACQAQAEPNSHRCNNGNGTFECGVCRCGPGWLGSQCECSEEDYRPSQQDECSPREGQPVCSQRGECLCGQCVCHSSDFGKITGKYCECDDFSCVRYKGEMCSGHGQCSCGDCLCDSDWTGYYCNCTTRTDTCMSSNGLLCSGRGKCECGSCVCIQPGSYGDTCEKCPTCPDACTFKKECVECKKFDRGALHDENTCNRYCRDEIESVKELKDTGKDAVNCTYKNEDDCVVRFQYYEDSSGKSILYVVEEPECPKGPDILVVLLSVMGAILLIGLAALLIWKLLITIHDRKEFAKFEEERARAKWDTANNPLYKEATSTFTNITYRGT
Target sequence in this assay (P06756 31-889 limits assumed): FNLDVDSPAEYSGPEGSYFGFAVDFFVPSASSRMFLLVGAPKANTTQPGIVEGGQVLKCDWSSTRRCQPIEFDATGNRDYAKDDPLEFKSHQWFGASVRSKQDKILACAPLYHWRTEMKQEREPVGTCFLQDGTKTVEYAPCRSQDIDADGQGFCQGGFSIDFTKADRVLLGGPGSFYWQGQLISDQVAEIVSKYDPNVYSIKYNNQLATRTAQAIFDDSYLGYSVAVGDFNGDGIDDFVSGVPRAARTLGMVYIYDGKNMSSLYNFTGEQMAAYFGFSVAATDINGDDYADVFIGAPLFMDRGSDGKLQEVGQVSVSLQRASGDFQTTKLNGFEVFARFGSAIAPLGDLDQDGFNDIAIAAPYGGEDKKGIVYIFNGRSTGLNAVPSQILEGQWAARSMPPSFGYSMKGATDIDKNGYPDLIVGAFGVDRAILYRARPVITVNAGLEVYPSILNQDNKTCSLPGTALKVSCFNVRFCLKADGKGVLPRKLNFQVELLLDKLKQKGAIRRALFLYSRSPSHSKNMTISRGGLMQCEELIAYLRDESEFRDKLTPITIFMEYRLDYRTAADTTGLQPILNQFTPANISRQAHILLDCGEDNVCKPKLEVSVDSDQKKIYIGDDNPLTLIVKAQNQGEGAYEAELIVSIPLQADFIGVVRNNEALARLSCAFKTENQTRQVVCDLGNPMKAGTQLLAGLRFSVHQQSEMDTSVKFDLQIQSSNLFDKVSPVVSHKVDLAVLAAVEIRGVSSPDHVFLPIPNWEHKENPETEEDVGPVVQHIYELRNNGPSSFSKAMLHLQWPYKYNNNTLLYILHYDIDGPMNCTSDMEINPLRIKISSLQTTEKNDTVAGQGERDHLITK
Target sequence in this assay (P06756 891-1048 limits assumed): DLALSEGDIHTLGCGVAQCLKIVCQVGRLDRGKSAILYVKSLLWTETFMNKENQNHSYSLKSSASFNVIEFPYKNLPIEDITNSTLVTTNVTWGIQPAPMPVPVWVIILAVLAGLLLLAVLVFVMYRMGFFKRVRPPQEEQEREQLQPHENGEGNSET

In experiment [2] the target is T2, Integrin alpha-V/beta-5 (Homo sapiens, UniProt P06756+P18084). In words: Displacement of [125I]echistatin from human integrin alpha-V-beta-5 receptor by solid phase assay. The format is protein-complex assay. The essentials:
as §1
Target sequence in this assay (P06756 31-889 limits assumed): as the sequence (P06756 31-889 limits assumed) above
Target sequence in this assay (P06756 891-1048 limits assumed): as the sequence (P06756 891-1048 limits assumed) above
Target sequence in this assay (P18084 24-799 limits assumed): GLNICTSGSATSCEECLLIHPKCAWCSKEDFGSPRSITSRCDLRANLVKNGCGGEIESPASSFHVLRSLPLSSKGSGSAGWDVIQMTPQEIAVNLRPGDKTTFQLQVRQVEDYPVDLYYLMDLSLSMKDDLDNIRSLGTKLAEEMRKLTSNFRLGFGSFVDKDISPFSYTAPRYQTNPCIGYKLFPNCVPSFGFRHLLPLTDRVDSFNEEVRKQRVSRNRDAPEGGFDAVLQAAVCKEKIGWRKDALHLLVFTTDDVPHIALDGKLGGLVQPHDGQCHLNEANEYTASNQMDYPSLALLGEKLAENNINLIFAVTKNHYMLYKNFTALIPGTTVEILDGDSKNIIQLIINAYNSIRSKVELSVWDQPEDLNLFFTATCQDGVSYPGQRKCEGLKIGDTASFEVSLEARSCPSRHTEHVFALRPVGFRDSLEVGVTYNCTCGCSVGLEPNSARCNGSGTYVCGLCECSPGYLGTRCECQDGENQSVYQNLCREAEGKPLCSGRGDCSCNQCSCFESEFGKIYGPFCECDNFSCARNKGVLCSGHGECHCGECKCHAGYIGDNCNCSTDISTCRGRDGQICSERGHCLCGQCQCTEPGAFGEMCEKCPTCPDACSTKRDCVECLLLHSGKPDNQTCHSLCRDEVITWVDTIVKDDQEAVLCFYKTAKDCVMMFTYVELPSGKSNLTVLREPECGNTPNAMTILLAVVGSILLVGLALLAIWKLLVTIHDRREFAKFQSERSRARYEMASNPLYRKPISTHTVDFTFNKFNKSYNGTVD

The target of experiment [3] is T1, Integrin alpha-V/beta-3. In words: Displacement of [125I]echistatin from human integrin alpha-V-beta-3 receptor high affinity state by solid phase assay relative to control. The format is protein-complex assay. Set-up: concentration or dose not given beside the values. The settings on record: concentration not given here. The essentials:
(§2)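 Competition for [125I]-echistatin specific binding to purified human αvβ3 or αvβ5 integrin protein. Inhibition was plotted against test compound concentration. Each point is the mean ± SEM of triplicate determinations.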

For experiment [4], the target named is T1, Integrin alpha-V/beta-3. In words: Displacement of [125I]echistatin from human integrin alpha-V-beta-3 receptor low affinity state by solid phase assay relative to control. The format is protein-complex assay. Set-up: concentration or dose not given beside the values. As to conditions: concentration not given here. The essentials:
as §2

The target of experiment [5] is T1, Integrin alpha-V/beta-3. As to the kind of experiment: Displacement of [125I]echistatin from human integrin alpha-V-beta-3 receptor low affinity state by solid phase assay. The format is protein-complex assay.
Target sequence in this assay (P05106 27-788 limits assumed): as the sequence (P05106 27-788 limits assumed) above
Target sequence in this assay (P06756 31-889 limits assumed): as the sequence (P06756 31-889 limits assumed) above
Target sequence in this assay (P06756 891-1048 limits assumed): as the sequence (P06756 891-1048 limits assumed) above
Experiment [6] concerns the target T2, Integrin alpha-V/beta-5. As to the kind of experiment: Displacement of [125I]echistatin from human integrin alpha-V-beta-5 receptor low affinity state by solid phase assay. The format is protein-complex assay.
Target sequence in this assay (P06756 31-889 limits assumed): as the sequence (P06756 31-889 limits assumed) above
Target sequence in this assay (P06756 891-1048 limits assumed): as the sequence (P06756 891-1048 limits assumed) above
Target sequence in this assay (P18084 24-799 limits assumed): as the sequence (P18084 24-799 limits assumed) above
Experiment [7] deals with T1, Integrin alpha-V/beta-3. In words: Inhibition of human integrin alpha-v-beta-3 receptor mediated WM115 cell adhesion to vitronectin. The format is cell-based, WM-115.
Target sequence in this assay (P05106 27-788 limits assumed): as the sequence (P05106 27-788 limits assumed) above
Target sequence in this assay (P06756 31-889 limits assumed): as the sequence (P06756 31-889 limits assumed) above
Target sequence in this assay (P06756 891-1048 limits assumed): as the sequence (P06756 891-1048 limits assumed) above
Experiment [8] concerns the target T3, Integrin alpha-5/beta-1 (Homo sapiens, UniProt P05556+P08648). As to the kind of experiment: Inhibition of human integrin alpha5beta1 receptor mediated K562 cell adhesion to vitronectin. The format is cell-based.
In experiment [9] the target is T1, Integrin alpha-V/beta-3. In words: Inhibition of human integrin alpha-V-beta-3 receptor mediated K562 cell adhesion to vitronectin. The format is cell-based.
Target sequence in this assay (P05106 27-788 limits assumed): as the sequence (P05106 27-788 limits assumed) above
Target sequence in this assay (P06756 31-889 limits assumed): as the sequence (P06756 31-889 limits assumed) above
Target sequence in this assay (P06756 891-1048 limits assumed): as the sequence (P06756 891-1048 limits assumed) above
In experiment [10] the target is T3, Integrin alpha-5/beta-1. In words: Inhibition of human integrin alpha-5-beta-1 receptor mediated WM115 cell adhesion to vitronectin. The format is cell-based, WM-115.
The target of experiment [11] is T2, Integrin alpha-V/beta-5. As to the kind of experiment: Displacement of [125I]echistatin from human integrin alpha-V-beta-5 receptor low affinity state by solid phase assay relative to control. The format is protein-complex assay. The settings on record: concentration not given here.
Experiment [12] addresses T2, Integrin alpha-V/beta-5. In words: Displacement of [125I]echistatin from human integrin alpha-V-beta-5 receptor high affinity state by solid phase assay relative to control. The format is protein-complex assay. The settings on record: concentration not given here.

As for `N=C(N)NCCC[C@@H]1NC(=O)[C@@H]2CC[C@H](C2)NC(=O)[C@H](CC(=O)O)NC(=O)CNC1=O`, the IC50 at Integrin alpha-V/beta-3 [1] is 0.26 nM; on Integrin alpha-V/beta-5 [2], 1.12 nM.
`N=C(N)NCCC[C@@H]1NC(=O)[C@@H]2C[C@H](CN2C(=O)c2ccccc2)NC(=O)[C@H](CC(=O)O)NC(=O)CNC1=O`: the inhibition is 31.6% on Integrin alpha-V/beta-3 [3] and 68.4% at Integrin alpha-V/beta-3 [4].
For `N=C(N)NCCC[C@@H]1NC(=O)[C@@H]2C[C@@H](CN2C(=O)c2ccccc2)NC(=O)[C@H](CC(=O)O)NC(=O)CNC1=O`, in that order: 57.8% and 42.2%.
Take `NC(N)=NCCC[C@@H]1NC(=O)CNC(=O)[C@@H](CC(=O)O)N[C@H]2CCC[C@H]3CC[C@H](C1=O)N3C2=O`: the values for the IC50 at Integrin alpha-V/beta-3 [1] and on Integrin alpha-V/beta-5 [2] were 5.64 nM and 0.9 nM, respectively.
Turning to `CCCCCCCN1C[C@@H]2C[C@H]1C(=O)N[C@@H](CCCN=C(N)N)C(=O)NCC(=O)N[C@@H](CC(=O)O)C(=O)N2`, the IC50 turned out to be 178 nM on Integrin alpha-V/beta-3 [5], 2.84 nM on Integrin alpha-V/beta-3 [1], 62.3 nM at Integrin alpha-V/beta-5 [6] and 36.1 nM on Integrin alpha-V/beta-5 [2].
Turning to `CCC(=O)N1C[C@@H]2C[C@H]1C(=O)N[C@@H](CCCN=C(N)N)C(=O)NCC(=O)N[C@@H](CC(=O)O)C(=O)N2`, the IC50 is 251 nM on Integrin alpha-V/beta-3 [5] and 5.6 nM on Integrin alpha-V/beta-3 [1].
Consider `N=C(N)NCCC[C@@H]1NC(=O)[C@@H]2C[C@H](CN2)NC(=O)[C@H](CC(=O)O)NC(=O)CNC1=O` (H-[Pro(trans-4-NH2)]RGD; lactam 1-C), for which the inhibition amounted to 84.5% at Integrin alpha-V/beta-3 [3] and 15.5% at Integrin alpha-V/beta-3 [4].
As for `COC(=O)[C@H]1[C@@H]2NC(=O)[C@H](CC(=O)O)NC(=O)CNC(=O)[C@H](CCCNC(=N)N)NC(=O)[C@H](C(C)C)NC(=O)[C@@H]21`, the IC50 against Integrin alpha-V/beta-3 [7] came out at 20 nM; against Integrin alpha-5/beta-1 [8], 1500 nM; against Integrin alpha-V/beta-3 [9], 20 nM; at Integrin alpha-5/beta-1 [10] it was 1500 nM.
For `NC(N)=NCCC[C@@H]1NC(=O)[C@@H]2C[C@@H](CN2C(=O)c2ccccc2)NC(=O)[C@H](CC(=O)O)NC(=O)CNC1=O`, the IC50 on Integrin alpha-V/beta-3 [5] amounted to 600 nM; at Integrin alpha-V/beta-3 [1] it was 5.15 nM.
Taken in the same sequence, the figures for `NC(N)=NCCC[C@@H]1NC(=O)[C@@H]2C[C@H](CN2C(=O)c2ccccc2)NC(=O)[C@H](CC(=O)O)NC(=O)CNC1=O` were 327 nM and 174 nM.
For the molecule `CCC(=O)N1C[C@@H]2C[C@H]1C(=O)N[C@@H](CCCNC(=N)N)C(=O)NCC(=O)N[C@@H](CC(=O)O)C(=O)N2`, the figures for the inhibition at Integrin alpha-V/beta-3 [3] and on Integrin alpha-V/beta-3 [4] were 42.1% and 57.9%, respectively.
Regarding `CCCCCCCN1C[C@@H]2C[C@H]1C(=O)N[C@@H](CCCNC(=N)N)C(=O)NCC(=O)N[C@@H](CC(=O)O)C(=O)N2`, the inhibition was 71% at Integrin alpha-V/beta-5 [11], 53.7% on Integrin alpha-V/beta-3 [3], 46.3% on Integrin alpha-V/beta-3 [4] and 29% on Integrin alpha-V/beta-5 [12].
